The source of these data is ChEMBL document CHEMBL1681633, “Design, synthesis, and in vitro characterization of novel hybrid peptidomimetic inhibitors of STAT3 protein” (Bioorg Med Chem, 2011).

SMILES strings stand for the structures. The source made the active and inactive calls. The calls are words filed in the database; no cut-off is given here.

Data set [1] concerns the target Signal transducer and activator of transcription 3 (Mus musculus) (UniProt P42227). The data set can be described thus: Inhibition of STAT3 dimerization in v-Src transformed mouse NIH3T3 cells assessed as suppression of STAT3-DNA binding activity in nucleus at 100 uM after 24 hrs by electrophoretic mobility shift assay. The class given is cell-based. The gist of the method: (§1)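 NIH3T3/v-Src cells treated with 100 μM compound for 6 or 24 h; nuclear extracts then tested for STAT3 DNA binding in vitro with radiolabelled hSIE probe by EMSA.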
(In EMSA bound probe runs differently from free probe, usually more slowly.)

The target is the same in data set [2]. Kind of data set: Inhibition of STAT3 dimerization in v-Src transformed mouse NIH3T3 cells assessed as suppression of STAT3-DNA binding activity in nucleus at 100 uM after 6 hrs by electrophoretic mobility shift assay. The class given is cell-based. In short, it runs like this: as §1
Data set [3] has as its target T1, Signal transducer and activator of transcription 3 (Mus musculus, UniProt P42227). Kind of data set: Inhibition of STAT3 dimerization in mouse NIH3T3 cells expressing v-Src assessed as disruption of STAT3-STAT3: DNA complexation in nucleus after 30 mins by electrophoretic mobility shift assay. The class given is cell-based. In short, it runs like this: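 Nuclear extracts from NIH3T3/v-Src (constitutively active STAT3), equal total protein, pre-incubated 30 min at room temperature with increasing compound concentrations, then with radiolabelled hSIE probe; EMSA with densitometry quantification.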

A short description of data set [4]: Metabolic stability in human Caco2 cells at 10 uM at pH 7.4 after 90 mins by LC/MS analysis. In kind it is ADME, cell-based. The settings on record: Caco-2 cells, read-out: Stability. The gist of the method:
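Caco-2 monolayers grown on PET membrane inserts (1.0 µm pore) at 75,000 cells/cm² and used on day 25, fully polarized and differentiated. Compound at 10 μM final, non-gradient pH 7.4/7.4, 90 min. Samples analysed by narrow-window mass-extraction LC/QTof-MS for parent-compound peak areas. Percent recovered or transported calculated relative to the initial dosing concentration.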

The next data set has as its system Caco-2. Kind of data set: Apparent permeability across apical to basolateral side in human Caco2 cells at 10 uM at pH 7.4 after 90 mins by LC/MS analysis. In kind it is ADME, cell-based. The following applies: caco-2, pH 7.4, […]. For orientation: Caco-2 monolayers are a common model of the intestinal barrier.
Data set [5] concerns the target T1, Signal transducer and activator of transcription 3. The data set can be described thus: Inhibition of mouse recombinant SH2 domain of His-tagged full-length STAT3 by surface plasmon resonance assay. In short, it runs like this:
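Purified STAT3 captured on a HisCap sensor chip by injecting 50 μg/ml protein; inhibitors at various concentrations in 1X PBS, 0.5% DMSO running buffer passed over chip; association and dissociation rate constants recorded, their ratio taken as KD.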
A general note: SPR reads the build-up and loss of mass on a sensor chip optically.

The target is the same in data set [6]. The data set can be described thus: Displacement of 5-carboxyfluorescein-GpYLPQTV-NH2 from mouse recombinant His-tagged STAT3-SH2 domain expressed in Escherichia coli BL21 (DE3) by fluorescence polarization assay. In short, it runs like this: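 His-tagged protein expressed in BL21(DE3), Ni-column purified. STAT3 150 nM incubated with serial inhibitor concentrations 60 min at 30 °C in 50 mM NaCl, 10 mM HEPES, 1 mM EDTA, 0.1% NP-40; 15 min equilibration at room temperature; 10 nM final probe added, 30 min room temperature, then FP read.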

Data set [7] addresses T2, Signal transducer and activator of transcription 1 (Mus musculus, UniProt P42225).
T2 sequence (P42225 whole entry): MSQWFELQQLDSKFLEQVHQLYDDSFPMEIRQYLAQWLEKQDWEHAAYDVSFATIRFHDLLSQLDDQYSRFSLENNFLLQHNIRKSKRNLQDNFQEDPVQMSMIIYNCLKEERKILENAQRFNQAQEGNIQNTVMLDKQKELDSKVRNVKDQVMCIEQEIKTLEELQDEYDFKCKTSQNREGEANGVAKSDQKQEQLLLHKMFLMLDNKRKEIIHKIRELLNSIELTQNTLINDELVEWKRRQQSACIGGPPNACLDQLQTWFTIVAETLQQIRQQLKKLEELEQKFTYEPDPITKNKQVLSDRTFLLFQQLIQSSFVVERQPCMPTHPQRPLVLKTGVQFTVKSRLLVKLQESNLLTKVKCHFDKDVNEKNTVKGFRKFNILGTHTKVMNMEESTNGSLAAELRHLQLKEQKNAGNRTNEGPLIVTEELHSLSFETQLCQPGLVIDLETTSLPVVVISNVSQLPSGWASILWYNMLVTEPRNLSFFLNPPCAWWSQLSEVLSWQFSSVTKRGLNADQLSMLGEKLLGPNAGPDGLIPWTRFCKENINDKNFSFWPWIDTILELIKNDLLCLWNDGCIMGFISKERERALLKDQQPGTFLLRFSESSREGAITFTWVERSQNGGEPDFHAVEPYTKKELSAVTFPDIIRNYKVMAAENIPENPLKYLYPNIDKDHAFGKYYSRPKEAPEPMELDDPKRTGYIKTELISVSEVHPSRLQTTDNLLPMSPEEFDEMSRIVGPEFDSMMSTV
Kind of data set: Displacement of 5-carboxyfluorescein-GpYDKPHVL-NH2 from mouse recombinant His-tagged STAT1-SH2 domain expressed in Escherichia coli BL21 (DE3) by fluorescence polarization assay. The gist of the method: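 His-tagged protein expressed in BL21(DE3), Ni-column purified. STAT1 80 nM incubated with serial inhibitor concentrations 60 min at 30 °C in 50 mM NaCl, 10 mM HEPES, 1 mM EDTA, 0.1% NP-40; 15 min equilibration at room temperature; 10 nM final probe added, 30 min room temperature, then FP read.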

The subject of another data set is NIH3T3. The data set can be described thus: Antiproliferative activity against mouse NIH/3T3 cells assessed as suppression of cell viability at 50 uM after 24 hrs by CyQuant cell viability assay. In kind it is functional.
For another data set, the system named is HL-60. Kind of data set: Antiproliferative activity against human HL60 cells assessed as suppression of cell viability after 24 hrs by CyQuant cell viability assay. The settings on record: HL-60, 24 h. In kind it is functional, cell-based. The gist of the method: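 Cells incubated 24 h with a range of inhibitor concentrations; HL-60 cells (no aberrant STAT3 signalling) run as control alongside DU145, Panc-1, NIH3T3/vSrc and breast cancer lines. Viability/growth read by CyQuant assay.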

The test system of another data set is PANC-1. The data set can be described thus: Antiproliferative activity against human PANC1 cells assessed as suppression of cell viability at 50 uM after 24 hrs by CyQuant cell viability assay. The class given is functional. The gist of the method:
(§2)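 Cancer cells (human breast MDA-MB-231, pancreatic Panc-1, prostate DU-145) treated with a range of inhibitor concentrations, 30–50 μM, for 24 h. Growth and viability read by CyQuant cell proliferation/viability assay.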

A further data set relates to DU-145. Kind of data set: Antiproliferative activity against human DU145 cells assessed as suppression of cell viability at 50 uM after 24 hrs by CyQuant cell viability assay. The class given is functional. The gist of the method:
as §2

Another data set has as its system MDA-MB-468 (human). Kind of data set: Antiproliferative activity against human MDA-MB-468 cells assessed as suppression of cell viability at 50 uM after 24 hrs by CyQuant cell viability assay.

T1 sequence (P42227 whole entry): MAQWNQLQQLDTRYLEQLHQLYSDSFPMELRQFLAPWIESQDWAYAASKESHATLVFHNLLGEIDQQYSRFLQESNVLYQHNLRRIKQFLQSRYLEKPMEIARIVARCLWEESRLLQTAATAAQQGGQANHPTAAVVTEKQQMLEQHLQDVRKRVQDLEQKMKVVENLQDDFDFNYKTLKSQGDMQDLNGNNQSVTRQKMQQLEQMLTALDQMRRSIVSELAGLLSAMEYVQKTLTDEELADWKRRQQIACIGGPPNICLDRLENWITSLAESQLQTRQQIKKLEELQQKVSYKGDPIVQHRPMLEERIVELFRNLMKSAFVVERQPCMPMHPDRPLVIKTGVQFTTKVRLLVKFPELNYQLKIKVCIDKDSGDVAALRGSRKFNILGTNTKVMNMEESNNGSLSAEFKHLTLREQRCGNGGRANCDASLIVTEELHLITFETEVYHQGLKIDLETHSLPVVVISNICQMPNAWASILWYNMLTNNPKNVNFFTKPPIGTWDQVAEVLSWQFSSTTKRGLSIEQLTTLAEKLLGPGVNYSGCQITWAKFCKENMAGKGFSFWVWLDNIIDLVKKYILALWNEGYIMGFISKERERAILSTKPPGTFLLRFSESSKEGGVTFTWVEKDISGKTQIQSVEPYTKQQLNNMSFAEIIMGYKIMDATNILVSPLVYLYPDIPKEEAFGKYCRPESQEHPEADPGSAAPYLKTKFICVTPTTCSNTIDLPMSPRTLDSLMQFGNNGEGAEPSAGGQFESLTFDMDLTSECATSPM
Chain of Signal transducer and activator of transcription 3 (Mus musculus) (P42227 whole entry): as above

What is called IC50 is the concentration at which inhibition is half-maximal. A word on the Papp: it is the rate of passage across a membrane or cell layer, normalised by area and donor concentration. The term Kd denotes the concentration at which binding is half-saturated. As for `CC(C)C[C@H](NC(=O)[C@H](Cc1ccc(O)cc1)NC(=O)c1ccc(C#N)cc1)C(=O)Nc1cc(C(=O)NCc2ccccc2)cc(-c2ccc(C(N)=O)cc2)c1`, the outcome in data set [1] and in data set [2] was inactive. Moreover, the IC50 in data set [3] turned out to be 190 µM. Besides, in [4], the remaining at […], 10 µM turned out to be 36%. For the same compound, the apparent permeability (Papp) with Caco-2 is given as above 0.5 ×10⁻⁶ cm/s. Further, the Kd in data set [5] came out at 17 µM.

As usually defined, the Ki is a dissociation constant, usually derived from enzyme kinetics or from competition with a known ligand. Consider `CC(C)C[C@H](NC(=O)[C@H](Cc1ccc(OP(=O)(O)O)cc1)NC(=O)c1ccc(C#N)cc1)C(=O)Nc1ccc(C(=O)NCc2ccccc2)c(-c2cccc(C(N)=O)c2)c1`, for which the Ki in data set [6] was 15 µM. The IC50 in data set [3] worked out at 62 µM.

For the compound `CC(C)C[C@H](NC(=O)[C@H](Cc1ccc(OP(=O)(O)O)cc1)NC(=O)c1ccc(C#N)cc1)C(=O)Nc1cc(C(=O)NCc2ccccc2)cc(-c2cccc(C#N)c2)c1`, the Ki in [6] was 18 µM. In addition, the half-maximal inhibitory concentration (IC50) in data set [3] was found to be 92 µM.

On to `COC(=O)c1ccc(-c2cc(NC(=O)[C@H](CC(C)C)NC(=O)[C@H](Cc3ccc(OP(=O)(O)O)cc3)NC(=O)c3ccc(C#N)cc3)ccc2C(=O)NCc2ccccc2)cc1`, for which the Ki in [6] came to 26 µM. Moreover, the IC50 in [3] is above 200 µM.

For `CC(C)C[C@H](NC(=O)[C@H](Cc1ccc(OP(=O)(O)O)cc1)NC(=O)c1ccc(C#N)cc1)C(=O)Nc1ccc(C(=O)NCc2ccccc2)c(-c2ccc(C#N)cc2)c1`, the Ki in [6] came out at 11 µM. Besides, in data set [3], the half-inhibitory concentration (IC50) worked out at 33 µM.

Consider `COC(=O)c1cccc(-c2cc(NC(=O)[C@H](CC(C)C)NC(=O)[C@H](Cc3ccc(OP(=O)(O)O)cc3)NC(=O)c3ccc(C#N)cc3)cc(C(=O)NCc3ccccc3)c2)c1`, for which, in data set [6], the Ki turned out to be 23 µM. The IC50 in data set [3] came out at 66 µM.

Usually inhibition stands for the drop in the measured response relative to a control, in per cent. Consider `CC(C)C[C@H](NC(=O)[C@H](Cc1ccc(OP(=O)(O)O)cc1)NC(=O)c1ccc(C#N)cc1)C(=O)Nc1cc(C(=O)NCc2ccccc2)cc(-c2ccc(C(N)=O)cc2)c1`, for which the result in [1] was Active. In addition, in [2], the inhibition was 50%. Moreover, the inhibition constant (Ki) in [7] was 16.5 µM; in data set [6] it was 9 µM. In addition, the IC50 in [3] was determined as 5 µM. Also, in data set [5], the Kd was 0.205 µM.

With `CC(C)C[C@H](NC(=O)[C@H](Cc1ccc(O)cc1)NC(=O)c1ccc(C#N)cc1)C(=O)Nc1ccc(C(=O)NCc2ccccc2)c(-c2ccc(C(N)=O)cc2)c1`, the result in data set [1] and in data set [2] was Active. In addition, in data set [3], the IC50 was found to be 103 µM. Also, in [4], the remaining at […], 10 µM turned out to be 52%. In addition, in the data set with Caco-2, the Papp is above 0.5 ×10⁻⁶ cm/s. For the same compound, the Kd in data set [5] was 12 µM.

For `CC(C)C[C@H](NC(=O)[C@H](Cc1ccc(OP(=O)(O)O)cc1)NC(=O)c1ccc(C#N)cc1)C(=O)Nc1cc(C(=O)NCc2ccccc2)cc(-c2cccc(C(N)=O)c2)c1`, in data set [6], the inhibition constant Ki came to 38 µM. The IC50 in data set [3] stood at 188 µM.

For the compound `COC(=O)c1ccc(-c2cc(NC(=O)[C@H](CC(C)C)NC(=O)[C@H](Cc3ccc(OP(=O)(O)O)cc3)NC(=O)c3ccc(C#N)cc3)cc(C(=O)NCc3ccccc3)c2)cc1`, in data set [6], the Ki is 25 µM. In data set [3], the IC50 turned out to be 112 µM.

As to `CC(C)C[C@H](NC(=O)[C@H](Cc1ccc(OP(=O)(O)O)cc1)NC(=O)c1ccc(C#N)cc1)C(=O)Nc1ccc(C(=O)NCc2ccccc2)c(-c2cccc(C#N)c2)c1`, the Ki in data set [6] was found to be 13 µM. Moreover, the IC50 in [3] was found to be 64 µM.

On to `CC(C)C[C@H](NC(=O)[C@H](Cc1ccc(OP(=O)(O)O)cc1)NC(=O)c1ccc(C#N)cc1)C(=O)Nc1cc(C(=O)NCc2ccccc2)cc(-c2ccc(C#N)cc2)c1`, for which, in [6], the Ki amounted to 36 µM. In addition, the IC50 in data set [3] came to 60 µM.

In the case of `COC(=O)c1cccc(-c2cc(NC(=O)[C@H](CC(C)C)NC(=O)[C@H](Cc3ccc(OP(=O)(O)O)cc3)NC(=O)c3ccc(C#N)cc3)ccc2C(=O)NCc2ccccc2)c1`, the Ki in data set [6] was found to be 10 µM. Further, in [3], the concentration for half-maximal inhibition (IC50) was found to be 40 µM.

Turning to `CC(C)C[C@H](NC(=O)[C@H](Cc1ccc(OP(=O)(O)O)cc1)NC(=O)c1ccc(C#N)cc1)C(=O)Nc1ccc(C(=O)NCc2ccccc2)c(-c2ccc(C(N)=O)cc2)c1`, the Activity in the data set on NIH3T3, in the data set with PANC-1, with DU-145 and in the data set on MDA-MB-468 (human) was 50% throughout. Besides, the IC50 with HL-60 was above 200 µM; in [3], 73.1 µM. Further, the result in data set [1] was Active. Besides, the inhibition in data set [2] was above 80%. The Ki in data set [7] was 6.3 µM; in data set [6], 5 µM. Also, the Papp in the data set on Caco-2 is below 0.5 ×10⁻⁶ cm/s. For the same compound, the Kd in data set [5] was 0.9 µM.
